# Rtt109 Vps75 = inhibitors of C. albicans Rtt109/Vps75 HAT, primary screen, biochemical, ThioGlo CoA-SH fluorescence, plate reader. Histone acetyltransferase RTT109 (Candida albicans (strain SC5314 / ATCC MYA-2876)), …. purified Rtt109/Vps75, 4 h. inhibition, % at 34.9 µM. 330,000 tested, 0.16% active;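 active means inhibition of at least 50% in every replicate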
# Target sequence (Q5AAJ8 whole entry, looked up): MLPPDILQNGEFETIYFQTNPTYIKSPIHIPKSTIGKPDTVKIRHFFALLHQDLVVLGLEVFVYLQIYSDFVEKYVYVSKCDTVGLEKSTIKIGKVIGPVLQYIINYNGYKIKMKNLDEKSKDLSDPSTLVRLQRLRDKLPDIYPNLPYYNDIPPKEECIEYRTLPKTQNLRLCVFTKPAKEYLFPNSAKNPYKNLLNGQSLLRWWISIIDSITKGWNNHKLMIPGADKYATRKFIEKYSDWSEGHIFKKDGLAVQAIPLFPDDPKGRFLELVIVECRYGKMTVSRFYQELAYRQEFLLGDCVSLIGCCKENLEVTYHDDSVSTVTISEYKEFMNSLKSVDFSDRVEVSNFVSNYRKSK
# CAL PDZ FP-1 = untagged CAL PDZ binding inhibitors, primary screen, biochemical, fluorescence polarization, HTS. Golgi-associated PDZ and coiled-coil motif-containing protein (Homo sapiens), Q9HD26. purified CAL PDZ, TMR-peptide fluorescence polarization, 1 h. inhibition, % at 24.9 µM. 300,000 tested, 0.92% active;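 active means mean inhibition of at least 30% with at least half of replicates also reaching 30%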
# ALR H2O2 inh = inhibitors of human ALR sulfhydryl oxidase, primary screen, biochemical, H2O2 detection, HRP-luminol luminescence, single point. FAD-linked sulfhydryl oxidase ALR (Homo sapiens), P55789. purified ALR, DTT oxidation. inhibition, % (no concentration beside the values). 290,000 tested, 3.8% active. AID 485317, 2010;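 active means mean replicate inhibition above about 79%, with every replicate also reaching it, limit read from the data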
# Target sequence (P55789 whole entry, looked up): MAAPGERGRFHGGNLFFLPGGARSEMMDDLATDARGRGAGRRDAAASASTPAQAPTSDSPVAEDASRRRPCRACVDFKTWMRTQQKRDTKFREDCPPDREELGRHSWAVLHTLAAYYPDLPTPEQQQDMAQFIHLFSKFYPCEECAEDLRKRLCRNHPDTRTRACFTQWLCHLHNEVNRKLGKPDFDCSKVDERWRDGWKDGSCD
# Dyrk1A ADPGlo = rat Dyrk1A kinase inhibitors, primary screen, biochemical, single point, plate reader. Dual specificity tyrosine-phosphorylation-regulated kinase 1A (Rattus norvegicus), Q63470. ADP-Glo luminescence, NFATc1 peptide. inhibition, % at 12.5 µM. 310,000 tested, 0.43% active; in the data active means inhibition above about 50%
# CAL PDZ FP-2 = CAL PDZ peptide-binding inhibitors, primary screen, biochemical, fluorescence polarization, Cer-tagged CAL PDZ, HTS; 330,000 tested, 0.02% active; purified CAL PDZ, TMR-peptide fluorescence polarization, 1 h; inhibition, % at 20 µM; AID 504414, 2011;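 active means highest replicate inhibition of at least 40%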
#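 Material – purified CerCALP PDZ construct · Detection – FP readout, S and P plane fluorescence · Measure – percent inhibition from loss of millipolarization · Controls – unlabelled peptide for full inhibition, DMSO wells as neutral · Probe or stimulus – TMR-labelled reporter peptide T*-PRC34 bound in PDZ groove · Times – 1 h at RT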
# Hits are given with their value; 0 = inactive; - = no result given; + = active, no number. A selection: hits, their analogues and other compounds. The true share with any hit is near 4.3%.
SMILES,Rtt109 Vps75,CAL PDZ FP-1,ALR H2O2 inh,Dyrk1A ADPGlo,CAL PDZ FP-2
O=C1CN(C(=O)COC(=O)c2c(F)cccc2Cl)c2ccccc2N1,0,0,-,0,0
Cc1ccccc1-n1sc2cc(F)ccc2c1=O,102,0,-,0,0
CCN(CC)c1ccc2c(C)c(-c3ccc(N)cc3)c(=O)oc2c1,0,0,87,0,0
CC(=O)c1cccc(NC(=O)Cn2c(=O)oc3cc(S(=O)(=O)N4CCCC4)ccc32)c1,0,0,0,0,0
C=CC(=O)NCc1ccc(-c2csnn2)cc1,0,57,-,-,0
Cc1cccc(NC(=O)/C(C#N)=C\c2cccnc2)c1,0,0,0,0,0
O=C(OCc1ccccc1)Oc1cncc(C(=O)O)c1,-,0,97.9,0,0
COc1cccc2c(=O)n(CC(=O)N3CCCc4ccccc43)ccc12,0,-,-,0,0
Cc1ccc(Nc2cc(C)nc3ncnn23)cc1,0,0,0,0,-
O=C(O)C1Cc2ccccc2CN1C(=O)CSc1nnc2ccccn12 (stereo not drawn),0,0,0,-,0
C[n+]1ccc(/C=N/Nc2nc(Cl)c(C#N)c(Cl)c2Cl)cc1,0,-,82,0,0
N#C/C(=C\c1cccc([N+](=O)[O-])c1)C(=O)Nc1cccnc1,0,0,97,0,0
CCOc1ccc(N(CC(=O)Nc2cccc(Cl)c2)S(=O)(=O)c2c(C)noc2C)cc1,0,-,97,0,0
Cc1ccc2nc(C)c3c(c2c1)OC(C(C)(Cl)Br)C3 (stereo not drawn),0,0,-,0,0
C=C(C)Cn1c(Sc2nc3ccccc3[nH]2)nc2c1c(=O)[nH]c(=O)n2C,0,35.1,0,0,0
CC(=O)Nc1ccc(/C=C2\CCc3ccccc3C2=O)cc1,0,0,0,-,0
O=C(c1ccc(CS(=O)(=O)c2ccc(Br)cc2)o1)N1CCN(C2CCCCC2)CC1,0,0,0,0,0
Cc1ccc(C(=O)CSc2nnc(-c3ccccc3N)n2C)cc1,0,36.8,0,0,-
CC(=O)Nc1cccc(C(=O)/C=C/c2cccs2)c1,0,0,97,0,0
O=C(O)CC1(CC(=O)Nc2cc3ccccc3cn2)CCCCC1,-,-,0,-,-
Cc1cc(C)cc(N(CC(=O)NC2CCCC2)C(=O)CCC(=O)Nc2cc(C)ccn2)c1,0,0,0,0,0
O=C(c1ccsc1)N1CCCC(N2CCN(c3cccc(Cl)c3)CC2)C1 (stereo not drawn),0,0,0,0,0
COc1ccc(C(=O)/C=C/c2ccc(OCc3ccccc3)cc2)cc1CSCC(=O)O,0,0,99,0,0
Cc1cc(O)ccc1Nc1nc(-c2cccs2)cs1,0,0,87.9,0,0
Cc1c(C(=O)N(C)C)c2ccc(Cl)cc2n1O,0,0,99,0,0
SMILES,Rtt109 Vps75,CAL PDZ FP-1,ALR H2O2 inh,Dyrk1A ADPGlo,CAL PDZ FP-2
Cc1ccc(O)c(C(CC(=O)NCc2ccco2)c2ccccc2)c1 (stereo not drawn),0,0,0,0,0
O=C(O)c1cc(N/N=C/c2ccc(-c3ccc(F)cc3)o2)ccc1Cl,0,0,98,0,0
CCc1ccc(NC(=S)NCc2cccnc2)cc1,0,0,0,-,0
CC(=O)Nc1ccc2nc(C3CCCCC3)[nH]c2c1,0,0,0,0,0
O=C(Cn1[nH]c(=O)c2ccccc2c1=O)OCC(=O)N1CCCc2ccccc21,0,69,0,0,0
CCSCc1nnc(SCC(=O)Nc2cccc(SC)c2)n1C,0,0,98.3,0,0
CCOCCc1nn2c(=O)cc(CSCC(=O)Nc3ccccc3)nc2s1,0,0,99,0,0
O=C(CN1CCN(c2ccccc2O)CC1)Nc1ccc2c(c1)OCCCO2,0,0,100,-,0
CCOC(=O)C(=O)N1CCN(c2cc3c(cc2[N+](=O)[O-])n(C)c(=O)n3C)CC1,0,0,0,0,0
Cc1cc(Br)cc2c(C(=O)NCC3CCCO3)cc(-c3ccccc3)nc12 (stereo not drawn),0,0,0,0,0
N=C(N)SCc1ccc(Cl)cc1Cl,0,0,99,0,0
COc1ccccc1NC(=S)Nc1ccccn1,0,0,81.9,0,0
COC(=O)c1cc(Cn2nc(C(=O)O)c3ccccc3c2=O)oc1C,0,0,0,0,0
CC(=O)Nc1cccc(C(=O)OCC(=O)NNC(=O)c2ccc([N+](=O)[O-])cc2)c1,0,0,0,0,0
CC(C)N(Cc1cc2ccccc2[nH]c1=O)C(=O)c1ccco1,0,0,0,0,0
Cc1cc(C)nc(Sc2nc(Cl)nc(N(c3ccccc3)c3ccccc3)n2)n1,79,0,0,0,0
O=C(COC(=O)/C=C/c1ccc(C(F)(F)F)cc1)NCC1CCCO1 (stereo not drawn),0,0,-,0,0
c1ccc(-c2csc(Nc3cccnc3)n2)nc1,0,-,0,0,0
COc1ccc(C(=O)Nc2ccc(N3CCCCCC3)cc2)cc1S(=O)(=O)N1CCOCC1,0,0,98,-,0
O=C(Nc1ccc(F)cc1)c1cc(-c2ccccc2)no1,-,108.9,0,0,0
Cc1ccc(-c2nc3cnccn3c2Nc2ccc3c(c2)OCO3)o1,0,-,-,0,0
COc1ccc(NC(=O)C(=O)NCCN2CCN(C(=O)c3ccco3)CC2)cc1,0,0,0,0,0
Cc1ccc(-c2nc(CSCC(=O)NCCN3CCN(Cc4ccccc4)CC3)c(C)o2)cc1,0,0,99,0,0
COc1ccc([N+](=O)[O-])cc1N(CC(=O)N1CCCCC1)S(C)(=O)=O,0,0,0,0,0
O=[N+]([O-])c1ccccc1N=Nc1ccc(O)cc1,0,0,80,0,0
SMILES,Rtt109 Vps75,CAL PDZ FP-1,ALR H2O2 inh,Dyrk1A ADPGlo,CAL PDZ FP-2
CC(C)(C)c1nnc2sc(SCC(=O)c3ccc(Cl)cc3)nn2c1=O,0,0,-,0,0
CN(C)c1ccc(C(C(=O)NC2CCCC2)N(C(=O)c2ccco2)C2CC2)cc1 (stereo not drawn),0,0,99,0,0
O=C(c1ccccc1)c1c(O)cc(-c2ccccc2)oc1=O,0,0,0,0,0
CCCC(=O)Nc1cc(C(F)(F)F)ccc1N1CCOCC1,0,35,-,0,0
Cc1nn(-c2ccccc2)c2nc(C(Cl)(Cl)Cl)[nH]c(=O)c12,0,59,0,-,0
Cn1c(CC(=O)Nc2ccccc2F)nnc1SCC(=O)Nc1ccccc1Br,0,41.8,0,0,0
Oc1ccc(/C=N/Nc2cc(N3CCCC3)nc(N3CCCC3)n2)cc1O,0,0,90,0,0
NNC(=O)c1cccc(COc2ccc(Br)cc2)c1,0,0,96.7,0,0
NC(=O)CSc1nc2ccccc2c(=O)n1Cc1ccco1,0,0,0,0,0

# Compound activity from PubChem.
